Measurements published in PubChem BioAssay AID504846 (Johns Hopkins Ion Channel Center, 2011).
Active and inactive are the calls of the source.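 The calls were made as follows: active = blocks the KCNK9 potassium channel at some tested concentration and gives a dose response curve; inactive = the rest.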

Molecular target: Potassium channel subfamily K member 9 (Homo sapiens) (UniProt Q9NPC2)
Experiment: concentration-dependent TASK-3 (KCNK9) blockade – HEK293 cells, thallium flux, SAR follow-up (AID 504846)
Details: HEK293-KCNK9, FluxOR thallium flux fluorescence; series mostly up to 30 µM
How it was run: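 Doses: Concentration-response series | System: KCNK9-expressing stable HEK293 cell line | Repeats: Replicate concentration-response series per compound | Signal: Kinetic thallium-dye fluorescence | Reagent: K2SO4 and Tl2SO4 flux stimulus (stock 25 mM, 7 mM) | Incubation: 20 min room-temperature compound pre-incubation, then 110 s post-stimulus reading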

Potassium channel subfamily K member 9 (Homo sapiens), sequence (Q9NPC2 whole entry, looked up): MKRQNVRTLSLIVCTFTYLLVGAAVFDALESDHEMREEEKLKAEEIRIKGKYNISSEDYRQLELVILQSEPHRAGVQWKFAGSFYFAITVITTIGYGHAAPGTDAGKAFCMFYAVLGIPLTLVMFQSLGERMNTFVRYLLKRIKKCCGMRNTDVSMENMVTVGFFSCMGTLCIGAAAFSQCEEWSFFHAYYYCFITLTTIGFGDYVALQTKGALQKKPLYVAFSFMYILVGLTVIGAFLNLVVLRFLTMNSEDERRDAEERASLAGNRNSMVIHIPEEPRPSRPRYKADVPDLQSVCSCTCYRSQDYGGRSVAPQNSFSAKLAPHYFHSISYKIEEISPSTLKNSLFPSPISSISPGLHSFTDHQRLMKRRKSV

Row | SMILES | outcome
1 | Cc1cccc(NC(=O)c2cccc(NC(=O)c3ccccc3)c2)c1 | inactive
2 | Cc1cccc(C(=O)Nc2ccc(C(=O)Nc3ccccc3)cc2)c1 | inactive
3 | Cc1cccc(C(=O)Nc2cccc(C(=O)Nc3ccccc3)c2)c1 | inactive
4 | Cc1cccc(NC(=O)c2ccccc2NC(=O)c2ccccc2)c1 | inactive
5 | Cc1cccc(C(=O)Nc2ccccc2C(=O)Nc2ccccc2)c1 | inactive
